According to ChEMBL document CHEMBL1154333, “Xanthepinone, an antimicrobial polyketide from a soil fungus closely related to Phoma medicaginis” (2009):
≈ marks a conversion by molar mass, not a printed value.

Assays:
Candida albicans = test: Antifungal activity against Candida albicans by serial dilution test; assay type: functional
How it was run: (§1)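 Yeasts tested by serial dilution in YMG medium (glucose 1%, malt extract 1%, yeast extract 0.4%).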

Eremothecium coryli = test: Antifungal activity against Nematospora coryli by serial dilution test; assay type: functional; how it was run: as §1
Rhizomucor miehei = test: Inhibition of conidial germination in Mucor miehei; assay type: functional
How it was run: (§2)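 Conidia from 10-day-old cultures were pelleted (1000g, 10 min) and resuspended in distilled water. Each well held 0.5 × 10⁴ conidia in 0.2 mL distilled water and was incubated 16 h at 28 °C. Germinated conidia were counted under an inverted microscope: triplicates, 3 × 100 conidia. The value is the IC100, the concentration for complete germination inhibition.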

Proteus vulgaris = test: Antibacterial activity against Proteus vulgaris by serial dilution test; assay type: functional
How it was run: (§3)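 Serial broth dilution in nutrient broth.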

Pyricularia grisea = test: Inhibition of conidial germination in Magnaporthe grisea; assay type: functional
How it was run: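 M. grisea strain 70-15, grown on CM medium. Conidia were harvested from plates kept at 28 °C on a 16 h light/8 h dark cycle (24 °C in the dark). They were pelleted (1000g, 10 min) and resuspended in distilled water. Each well held 0.5 × 10⁴ conidia/0.2 mL water, 16 h at 28 °C. Germinated conidia were counted microscopically: triplicates, 3 × 100. Value given as IC100.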

Botrytis cinerea = test: Inhibition of conidial germination in Botrytis cinerea; assay type: functional; how it was run: as §2
Saccharomyces cerevisiae = test: Antifungal activity against Saccharomyces cerevisiae by serial dilution test; assay type: functional; how it was run: as §1
Brevibacillus brevis = test: Antibacterial activity against Bacillus brevis ATCC 9999 by serial dilution test; assay type: functional; how it was run: as §3
Bacillus subtilis = test: Antibacterial activity against Bacillus subtilis ATCC 6633 by serial dilution test; assay type: functional; how it was run: as §3
Escherichia coli = test: Antibacterial activity against Escherichia coli K-12 by serial dilution test; assay type: functional; how it was run: as §3
[1] = tested on: Enterobacter cloacae subsp. dissolvens; test: Antibacterial activity against Enterobacter dissolvens by serial dilution test; assay type: functional; how it was run: as §3
Micrococcus luteus = test: Antibacterial activity against Micrococcus luteus by serial dilution test; assay type: functional; how it was run: as §3
Pseudomonas fluorescens = test: Antibacterial activity against Pseudomonas fluorescens by serial dilution test; assay type: functional; how it was run: as §3
Staphylococcus aureus = test: Antibacterial activity against Staphylococcus aureus by serial dilution test; assay type: functional; how it was run: as §3
Paecilomyces variotii = test: Inhibition of conidial germination in Paecilomyces variotii; assay type: functional; how it was run: as §2
Penicillium chrysogenum = test: Inhibition of conidial germination in Penicillium notatum; assay type: functional; how it was run: as §2
Phytophthora infestans = test: Inhibition of conidial germination in Phytophthora infestans; assay type: functional; how it was run: as §2
HeLa S3 = test: Cytotoxicity against human HeLaS3 cells at 50 ug/ml; assay type: functional, cell-based
HepG2 = test: Cytotoxicity against human HepG2 cells at 50 ug/ml; assay type: functional, cell-based

Compound | MIC (Candida albicans) | MIC (Eremothecium coryli) | MIC (Rhizomucor miehei; Rhizomucor miehei) | MIC (Proteus vulgaris) | IC100 (Pyricularia grisea) | IC100 (Botrytis cinerea) | MIC (Saccharomyces cerevisiae) | MIC (Brevibacillus brevis) | MIC (Bacillus subtilis) | MIC (Escherichia coli) | MIC [1] | MIC (Micrococcus luteus) | MIC (Pseudomonas fluorescens) | MIC (Staphylococcus aureus) | IC100 (Rhizomucor miehei) | IC100 (Paecilomyces variotii) | IC100 (Penicillium chrysogenum) | IC100 (Phytophthora infestans) | Activity (HeLa S3) | Activity (HepG2)
C[C@@H]1[C@H](O)[C@@H](C)/C=C/C=C/C=C/C=C/C=C/C=C/C=C/[C@H](O[C@@H]2O[C@H](C)[C@@H](O)[C@H](N)[C@@H]2O)C[C@@H]2O[C@](O)(C[C@@H](O)C[C@@H](O)[C@H](O)CC[C@@H](O)C[C@@H](O)CC(=O)O[C@H]1C)C[C@H](O)[C@H]2C(=O)O [AMPHOTERICIN B] | 10 µg/mL (≈ 10.8 µM) | 15 µg/mL (≈ 16.2 µM) | 5 µg/mL (≈ 5.41 µM) |  |  |  |  |  |  |  |  |  |  |  |  |  |  |  |  | 
CN[C@@H]1[C@H](O[C@H]2[C@H](O[C@H]3[C@H](O)[C@@H](O)[C@H](N=C(N)N)[C@@H](O)[C@@H]3N=C(N)N)O[C@@H](C)[C@]2(O)C=O)O[C@@H](CO)[C@H](O)[C@H]1O.CN[C@@H]1[C@H](O[C@H]2[C@H](O[C@H]3[C@H](O)[C@@H](O)[C@H](N=C(N)N)[C@@H](O)[C@@H]3N=C(N)N)O[C@@H](C)[C@]2(O)C=O)O[C@@H](CO)[C@H](O)[C@H]1O.O=S(=O)(O)O.O=S(=O)(O)O.O=S(=O)(O)O [STREPTOMYCIN SULFATE] |  |  |  | 5 µg/mL |  |  |  |  |  |  |  |  |  |  |  |  |  |  |  | 
COC(=O)C1(O)C(=O)C(C)=COc2oc3cccc(O)c3c(=O)c21 (stereo not drawn) [XANTHEPINONE] | 50 µg/mL (≈ 150 µM) | 10 µg/mL (≈ 30.1 µM) |  | 50 µg/mL (≈ 150 µM) | 2 µg/mL | 10 µg/mL | 25 µg/mL (≈ 75.2 µM) | > 50 µg/mL | > 50 µg/mL | > 50 µg/mL | > 50 µg/mL | > 50 µg/mL | > 50 µg/mL | 50 µg/mL (≈ 150 µM) | 25 µg/mL | 50 µg/mL | 25 µg/mL | 5 µg/mL | Not toxic | Not toxic
